# Assay results as given in PubChem BioAssay.
# The source made the active and inactive calls.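 How the source made its calls, unless noted: active means viability at or under a set limit in both replicates, limit being median viability minus 3 SD (cut at about 48% in these data, passing the limit was not always enough); inconclusive means at or under the limit in just one replicate; inactive means at or above the limit in both replicates.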
# Experiments:
# [1] = SK-BR-3 cell growth inhibitors, pilot screen, 24 h, human (AID 572;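 active means viability at or below 10% of carrier control in both of two separate runs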;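 further: compound exposure lasted between 18 and 24 h rather than exactly 24 h; 100% = carrier-treated control wells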); conditions: SK-BR-3 viability, CellTiter-Glo luminescence, at 10 µM, stronger effect = lower value
# [2] = HUVEC growth inhibition – cell-based, human, primary screen (AID 575;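 active means viability at or below 30% in both replicate assays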;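 further: 100% = median of untreated cell wells with 0.1% DMSO on each plate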); conditions: HUVEC proliferation, CellTiter-Glo luminescence, 72 h; at 10 µM; stronger effect = lower value
# Procedure, shortened: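 Assay system: Primary human umbilical vein endothelial cells | Quantity: 1250 cells per well | Medium: Supplemented EBM, 2% fetal bovine serum | Detection: CellTiter-Glo luminescence measuring cellular ATP | Read-out: % viability vs DMSO wells | Plate: Collagen-coated 384-well format | Times: 72 h exposure, 37 °C, 5% CO2, 30 min RT equilibration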
# [3] = growth inhibitors of H69AR lung tumor, primary screen, human, duplicate replicates (AID 580); conditions: H69AR lung tumor cells viability, ATP luminescence, 72 h; at 10 µM; stronger effect = lower value;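 further: 100% = mean luminescence of untreated wells and 0% = no signal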
# [4] = reversal of MRP1-mediated doxorubicin resistance, pilot screen, H69AR cells, doxorubicin co-treatment (AID 601;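 active means viability loss from added drug above about 55%, and viability with drug at most 40%, in both replicates, limit read from the data, passing the limit was not always enough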); conditions: CellTiter-Glo, 72 h, at 10 µM; for differential viability (reversal): stronger effect = higher value
# [5] = 384-well plate pilot, post-Golgi transport modulator project, inhibition of yeast transport mutant growth (AID 636; in the data active means inhibition above about 31%); conditions: absorbance 615 nm, about 18 h, stronger effect = higher value
# [6] = growth suppression of yeast trafficking mutant, preliminary HTS, modulators of trafficking downstream of Golgi apparatus project, 1536-format plate, OD 615 nm (AID 637; in the data active means inhibition above about 30%); conditions: yeast transport mutant growth, absorbance 615 nm, 18 h; stronger effect = higher value
# [7] = H69AR cells + 2 uM doxorubicin, measured here: viability with 2 uM doxorubicin, stronger effect = lower value
# [8] = H69AR cells, compound alone cytotoxicity
SMILES,viability [1],viability [2],viability [3],differential viability (reversal) ([4]; H69AR cells + 2 uM doxorubicin),"viability [4, 7] [%]","viability [4, 8] [%]",inhibition [5],inhibition [6]
CS(=O)(=O)N(CC(=O)N1CCCCCC1)c1ccc(Br)cc1,86% (inactive),96.5% (inactive),97.9% (inactive),17.2% (inactive),80.6,97.9,-7.47% (inactive),-10% (inactive)
c1ccc(-c2ccc(C(c3ccccc3)n3ccnc3)cc2)cc1 (centres undefined),140% (inactive),74.3% (inactive),63.3% (inactive),-2.76% (inactive),66,63.3,100% (active),100% (active)
COc1cccc(C(=O)NC2=NCCS2)c1,109% (inactive),100% (inactive),96.7% (inactive),12.1% (inactive),84.6,96.7,-4.11% (inactive),0.32% (inactive)
COC(=O)c1ccc(C2C(C#N)=C(N)Oc3cc(C)n(C)c(=O)c32)cc1 (centres undefined),104% (inactive),95.5% (inactive),97.8% (inactive),2.3% (inactive),95.4,97.8,-0.82% (inactive),-3.23% (inactive)
O=C(O)c1ccc(C2SCC(=O)N2Cc2ccccc2)cc1 (centres undefined),95% (inactive),109% (inactive),96.9% (inactive),1.26% (inactive),95.6,96.9,-1.07% (inactive),0% (inactive)
O=C(CSc1nc2ccccc2o1)NC(=O)NCc1ccco1,92% (inactive),96.3% (inactive),89.3% (inactive),3.28% (inactive),86.1,89.3,-3.51% (inactive),-1.27% (inactive)
CC(=O)Nc1nc(C)c(-c2csc(Nc3ccc(O)cc3)n2)s1,114% (inactive),19.7% (active),13.3% (active),-5.39% (inactive),18.6,13.3,-3.95% (inactive),-6.13% (inactive)
O=C1C2CCCN2C(c2ccccc2)N1c1ccc(Cl)cc1 (centres undefined),110% (inactive),79.1% (inactive),104% (inactive),19% (inactive),85.2,104,-4.67% (inactive),-5.82% (inactive)
COc1ccc(NC(=O)N(C2CCCCC2)C2CCN(C(C)C)CC2)c(OC)c1,87% (inactive),100% (inactive),103% (inactive),19.4% (inactive),83.2,103,-2.73% (inactive),-7.87% (inactive)
C/C=C(\C)c1nnc(NC(=O)OCC)s1,94% (inactive),117% (inactive),96.4% (inactive),6.96% (inactive),89.4,96.4,-2.84% (inactive),-0.91% (inactive)
C=COCCNC(=O)Nc1ccc(Cl)c(Cl)c1,91% (inactive),101% (inactive),91.1% (inactive),-3.01% (inactive),94.1,91.1,2.16% (inactive),-1.09% (inactive)
CC1(C)O[C@@H]2C[C@H]3[C@@H]4C[C@H](F)C5=CC(=O)CC[C@]5(C)[C@H]4[C@@H](O)C[C@]3(C)[C@]2(C(=O)CO)O1,104% (inactive),107% (inactive),95.2% (inactive),-2.5% (inactive),97.7,95.2,-5.45% (inactive),-0.5% (inactive)
COc1ccc(NC(=O)Nc2ccccc2C)c(OC)c1,93% (inactive),95.1% (inactive),89% (inactive),20.8% (inactive),68.2,89,-4.8% (inactive),-1.09% (inactive)
O=C(Cn1cnc2c(cnn2-c2ccc(F)cc2)c1=O)N1CCN(c2ccccc2)CC1,97% (inactive),94% (inactive),70.3% (inactive),4.54% (inactive),65.8,70.3,0.39% (inactive),-5.57% (inactive)
O=C(COc1ccccc1Cl)NCCCN1CCOCC1,98% (inactive),86.9% (inactive),91.3% (inactive),-0.6% (inactive),91.9,91.3,3.15% (inactive),-2.74% (inactive)
CC1(C)CN=C(N2CCN(c3ncnc4sc5c(c34)CCCC5)CC2)S1,72% (inactive),54.2% (inactive),77.3% (inactive),-8.36% (inactive),85.6,77.3,-1.15% (inactive),0.83% (inactive)
CCCCn1cnc2c(c1=O)c1nc3ccccc3nc1n2Cc1ccc2c(c1)OCO2,85% (inactive),85.9% (inactive),68.9% (inactive),-5.45% (inactive),74.3,68.9,-5.14% (inactive),-1.82% (inactive)
CN1C(C(=O)Nc2ccccn2)=C(O)c2ccccc2S1(=O)=O,115% (inactive),94.7% (inactive),101% (inactive),13.4% (inactive),87.7,101,0.39% (inactive),-0.83% (inactive)
